In the EternaBench riboswitch data:

Tested on: MS2 coat protein
Assay: apparent Kd, MS2 coat protein; higher = weaker binding; RNA-MaP array; FMN 200 µM where present
Summary of the method: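 SNAP-549-labelled MS2 coat protein, doubled from 0.7 or 1.5 nM to 3 µM, was titrated over designs transcribed by stalled E. coli RNA polymerase on Illumina sequencing-chip clusters. Titrations were run without and then with constant ligand in 100 mM Tris-HCl pH 7.5, 80 mM KCl, 4 mM MgCl2, BSA, DTT, yeast tRNA and Tween-20. The apparent Kd is the median of filtered per-cluster fits to green signal normalised to red-channel RNA signal and control-cluster median Fmax.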

[1] = designed as: OFF switch for flavin mononucleotide, no ligand
[2] = ligand present: flavin mononucleotide, designed as: OFF switch for flavin mononucleotide
[3] = designed as: ON switch for flavin mononucleotide, no ligand
[4] = ligand present: flavin mononucleotide, designed as: ON switch for flavin mononucleotide

Sequence | apparent Kd [1] [nM] | apparent Kd [2] [nM] | apparent Kd [3] [nM] | apparent Kd [4] [nM]
AUUAUGUUAGGAUAUGCUUAUGGUGGAUAGUCGGAUAUGAUGCAGAAGGGACAUGAGGAUCACCCAUGUACUGA | 22.4 | 22.1 | – | –
AUUAUUAAAGUGAGGAUAUCUAGAGCUGCGGCUCUAGAGAAGGCACAUGAGGAUCACCCAUGUCUCAAUUAUUA | 18.7 | 54.4 | – | –
AUUAUUAUAAAUUUGGCAAGUAUCAGAAGGCGUUACAUGAGGAUCACCCAUGUUUUGUAUAGUAACGAGGAUAUGAUAUGGAAA | 15.2 | 13.5 | – | –
AUUAUUGACAUAGGAUAUUGUUACAUGAGGAUCACCCAUGUUAUUUGGGAAUUAGGAAUAUUUUACAAGAAGGAUGUUGUUACA | – | – | 106 | 72.5
AUUAUUUAGUGAGGAUAUACAGAUUAUGAGUUUGUAGAAGGCACUUUCCUCAGGACAUGAGGAUCACCCAUGUGUUAAUAAGAU | 89.7 | 316 | – | –
AUUGAUAUUGAGGAUAUGCUUUUAUUUGUUCUUGCAGAAGGCGAUACAUGAGGAUCACCCAUGUUUAUGGAAGU | 40.8 | 48 | – | –
AUUGAUGUUGAGGAUAUGCUUUUAUUUAUUCUUGCAGAAGGCGAUACAUGAGGAUCACCCAUGUUCAUGGAAGU | 40.5 | 40.6 | – | –
AUUGUAAUGUCAGGAUAUAUUAUUUUUUACAUAGUAGAAGGGAUAAUUAUACUCAUGUACAUGAGGAUCACCCAUGUUAAAUAU | – | – | 58.8 | 24.8
AUUGUGUUAGGAUAUGCUUAUGGUGGGUAGUCCAGUAUGAAGUAGAAGGGACAUGAGGAUCACCCAUGUGCUCA | 60.1 | 56.2 | – | –
AUUGUUUAUGUAGGAUAUGCCUGGCGUGCCUUCGCAGAAGGACAUGAGGAUCACCCAUGUAUUGCGGUCUGCGUUCAGAUCGCA | 53.3 | 67.2 | – | –
AUUUAAUUUAAUAAGAUCACAUGAGGAUCACCCAUGUAUAUAUAGGAUAUCAGCUCGUGUAGAGCUGAGAAGGAUAUAUACAUG | 55 | 55.2 | – | –
AUUUAUGUUGAGGAUAUGCUAAAAUGUAUAGUUGCAGAAGGCGACACAUGAGGAUCACCCAUGUUCAUGGAAUU | 37 | 43.7 | – | –
AUUUAUUUUGUGAGGAUAUGCAGGAUCUAGCUCCAGUAGAAGGCACAUGAGGAUCACCCAUGUGGGUCCGAGAC | 22.9 | 111 | – | –
AUUUCAAUUGUUUACAUGAGGAUCACCCAUGUCAUAAGUCAUGAGGAUAUGGUAUUGUAGUUAUUCCAGAAGGCAUAUAGCUUA | – | – | 38.5 | 14.4
AUUUCGUCAGGAUAUCCUAGUAAUUGUUUCAUAUUUACAAAGGAGAAGGGACAUGAGGAUCACCCAUGUUUGUC | 24.7 | 23.1 | – | –
CAAAAGCUAGGAUAUACGUCAAAGGGCCCGAUCGCUCUCGGACAUGAGGAUCACCCAUGUAGAAGGAGCGCACU | 14.4 | 16.8 | – | –
CAAAAGGAAGGAUAUACAUGUUAAUUAUCCGAAGAUGUCGUACAUGAGGAUCACCCAUGUAGAAGGUCCAAAAC | 30.3 | 78.7 | – | –
CAAAGGUGAGGAUAUGCAUAACUAUGACGAAAGUCAUAAACACAUGAGGAUCACCCAUGUAGAAGGCGCCACAA | 63.6 | 47.8 | – | –
CAAAGUUGGUAAGGAUAUCCCACAUUAUUCUGACCCGUGCAAGCUACAUGAGGAUCACCCAUGUGGGAGAAGGUGCGUUAUAGA | 121 | 160 | – | –
CAAAGUUGGUAAGGAUAUCCCACAUUAUUCUGGCCCGUGCAAGCUACAUGAGGAUCACCCAUGUGGGAGAAGGUGCGUUAAAGA | 22 | 33.7 | – | –
CAAAUUGCAGGAUAUACUGGGCCAGAGCCAUCGUGUAUUCCACAUGAGGAUCACCCAUGUAGAAGGGCACGUAC | 27.2 | 99.1 | – | –

Sequence | apparent Kd [1] [nM] | apparent Kd [2] [nM] | apparent Kd [3] [nM] | apparent Kd [4] [nM]
CAACAGUCAGGAUAUGCAAAAAAAACGCAACGCAAAAAAAAGCAGAAGGGACAUGAGGAUCACCCAUGUUGUCG | 30.2 | 26.3 | – | –
CAAGAUGUCUGGUAAUUGCGUACACAGGAUAUGGAUUGUUACAUGAGGAUCACCCAUGUUUCCUUUCAGAAGGGUGUAUCAUGU | – | – | 208 | 20.5
CAAGGCGUUGACCGACUCCAGACAUGAGGAUCACCCAUGUAGAAGGAUAUGUACCGCACCCUUGGACAGAAGGUCUACUGGGUU | 17 | 38.9 | – | –
CAAGGGCAUGAGAAGGCAUAAUUUAUAAUACCACAUGUUUACAUGAGGAUCACCCAUGUUACCUAUGAGGAUAUCAUGCCUACA | 14.3 | 13.1 | – | –
CAAGUCAUAGCUUCUUAGCCAGCCAGAAGGGUCUACAUGAGGAUCACCCAUGUGGUCUCGAAGGGACAGGAUAUGGAGGGCGUA | 11.1 | 37.7 | – | –
CAAUCACCCUCAUGUACCUGAGGACAUGAGGAUCACCCAUGUAAGGAUAUAGCCAUUAAAUCUAACUAGAAGGUAUAAAUAACC | 1010 | 523 | – | –
CAAUCUCAGAUAGGAUAUAUAGGAUAACUUAAGACCUAACAUGAGGAUCACCCAUGUGAUUAUUCGUAGAAGGAUCAUUGAACC | – | – | 205 | 190
CAAUUCCGAGGAUAUACAUGAGGAUCACCCAUGUCGGGCCUCAGCGUUUAGCGCUUAAGUAGAAGGUGGGUUUC | 40.7 | 54.5 | – | –
CAAUUUAUAACAGGAUAUAUAAUACAAUGGUUAAUAGAAGGGUUUAAUACAUGAGGAUCACCCAUGUCAUGUGUCAUAAUUACC | 23 | 17.1 | – | –
CACAAGAAAGUCGAACGUGUAACGAGAAGGUCUACAUCACAACAUGAGGAUCACCCAUGUGAUAAGAAGGAUAUUGUUGCGCGG | 8.76 | 8.32 | – | –
CACAAGAAAGUCGAAGGUUGAAGUAGAAGGACUACAACAUGACAUGAGGAUCACCCAUGUGCUAAGUAGGAUAUGCUUUAAUCG | 5.63 | 5.47 | – | –
CACAGGGAUUCAGGAUAUAUUAGCCGAGGCCGCGUAGAAGGGAAAUCCUGACAUGAGGAUCACCCAUGUUAACCCACUUUCCAU | – | – | 28.2 | 28.8
CACCGACCCUAUGUGUUCUAAACAUGAGGAUCACCCAUGUAUAGAAGGGUCUUCGCGAAACGCAGACAGGAUAUGUACAGGAGU | 7.23 | 13.6 | – | –
CACCGGUGUACAGGAUAUGCAUCUACGUGGGCUGCAGAAGGGUACAUGAGGAUCACCCAUGUCAACGAAUCCUCAAAUUAGCGA | 1030 | 1130 | – | –
CACGAUGAUGUAGGAUAUAUGCUGGAAUACAGCAUAGAAGGACAUGAGGAUCACCCAUGUAAAGUGUCUCCAAAUAACAUCGUG | 30.3 | 77.5 | – | –
CACGGAUAGUAGAAGGGUGACAUGAGGAUCACCCAUGUACUUAUGUAGGUAUUACUAUAUAAUUCACAGGAUAUACUAUCCGUG | – | – | 794 | 90.3
CACGGGUCAGGAUAUUGUUAGUUUAGUUGUUUGUAUUAGUUCGAGAAGGGACAUGAGGAUCACCCAUGUGGUCA | 285 | 269 | – | –
CACGUCAGGAAACGGAGCGGCCAACAUGAGGAUCACCCAUGUGAGGAUAUGCCUACUAAAAGUAGGCAGAAGGCACAAUUGGCA | 36.7 | 94.9 | – | –
CACGUCCACACAGGAUAUGCUGGACUUUGUCCAGCAGAAGGGUGACAACAUGAGGAUCACCCAUGUAGGACGUGUAUAUUUAAU | – | – | 1040 | 196
CACGUCCUCACAGGAUAUGCUGGACUUUGUCCAGCAGAAGGGUGAAAACAUGAGGAUCACCCAUGUAGGACGUGUAUAUUUAAU | – | – | 1020 | 125
CAGACACAUGAGGAUCACCCAUGUGAGGAUAUGCGUACGUUGUCCGUAGGCGACGUGCGCAGAAGGCGCAUUGG | 110 | 252 | – | –
